Test results from ChEMBL document CHEMBL3826898, “Oxa-Pictet-Spengler reaction as key step in the synthesis of novel σ receptor ligands with 2-benzopyran structure” (Bioorg Med Chem, 2016).

Columns and labels:
Mus musculus = organism: Mus musculus; assay: Analgesic activity in mouse by acetic acid writhing test; assay type: functional
[1] = target: Sigma non-opioid intracellular receptor 1 (Cavia porcellus, UniProt Q60492); assay: Displacement of [3H]-(+)-pentazocine from sigma 1 receptor in guinea pig brain membranes after 2 hrs by scintillation counting; assay type: cell membranes, Membrane
[2] = Displacement of [3H]di-o-tolylgluanidine from sigma 2 receptor in rat liver membranes at 1 uM after 2 hrs by scintillation counting; conditions: Membrane
[3] = Selectivity ratio of Ki for sigma 2 receptor in rat liver membranes to Ki for sigma 1 receptor in guinea pig brain membranes; assay type: cell membranes
[4] = Displacement of [3H]di-o-tolylgluanidine from sigma 2 receptor in rat liver membranes after 2 hrs by scintillation counting; assay type: cell membranes, Membrane
Outline: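 Rat liver membranes (sucrose homogenate; pellet held 30 min at room temperature in 50 mM TRIS pH 8.0; 100 µg protein) incubated with 3 nM [3H]DTG and test compound at 10^-10 to 10^-5 M, at room temperature for 120 min. […] Nonspecific binding with 10 µM DTG. Filtration, then scintillation counting. Duplicates. Ki by Cheng-Prusoff from IC50, mean ± SEM, n = 3.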

[5] = target: Sigma non-opioid intracellular receptor 1 (Cavia porcellus) (UniProt Q60492); assay: Displacement of [3H]-(+)-pentazocine from sigma 1 receptor in guinea pig brain membranes at 1 uM after 2 hrs by scintillation counting; assay type: cell membranes; conditions: Membrane
Outline: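 Guinea pig brain membranes (about 100 µg protein) incubated with 2 nM [3H]-(+)-pentazocine and 1 µM test compound in 50 mM TRIS pH 7.4 at 37 °C for 120 min. Filtered, then counted by scintillation. […] Result given as % inhibition of radioligand binding.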

Chain of Sigma non-opioid intracellular receptor 1 (Q60492 whole entry): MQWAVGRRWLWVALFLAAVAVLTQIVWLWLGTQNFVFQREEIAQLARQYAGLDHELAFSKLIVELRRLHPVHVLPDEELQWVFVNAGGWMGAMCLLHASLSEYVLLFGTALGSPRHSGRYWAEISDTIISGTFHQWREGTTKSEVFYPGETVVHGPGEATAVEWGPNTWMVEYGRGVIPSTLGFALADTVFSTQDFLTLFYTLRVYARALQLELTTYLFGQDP
Chain of Sigma non-opioid intracellular receptor 1 (Cavia porcellus) (Q60492 whole entry): as above

With CN1CCC2Cc3ccccc3C(C1)O2 (stereo not drawn) the ED50 (Mus musculus) was 20 mg/kg.

With OCCC1Cc2ccccc2C2(CCN(Cc3ccccc3)CC2)O1 (racemic) the Ki [1] was 20 nM and the inhibition [2] was 0%.

In the case of COC(=O)C[C@@H]1Cc2ccccc2[C@H](CCN2CCCC2)O1 (racemic), the Ki [1] is reported as > 1000 nM and the inhibition [2] is reported as 0%.

OCC[C@@H]1Cc2ccccc2[C@H](CCN2CCC(c3ccccc3)CC2)O1 (racemic) showed a Ki [1] of 52 nM, a Ratio Ki [3] of 0.4 and a Ki [4] of 20 nM.

For COC(=O)CC1Cc2ccccc2C2(CCN(CCCc3ccccc3)CC2)O1 (racemic), the Ki [1] was 39 nM, the Ratio Ki [3] was 15 and the Ki [4] was 610 nM.

For COC(=O)C[C@@H]1Cc2ccccc2[C@H](CCN2CCCCC2)O1 (racemic), the Ki [1] was 519 nM.

In the case of COC(=O)C[C@@H]1Cc2ccccc2[C@H](CN2CCC(c3ccccc3)CC2)O1 (racemic), the Ki [1] is reported as 673 nM, the Ratio Ki [3] is reported as 1.2 and the Ki [4] is reported as 785 nM.

Work on CCCCCCCCN1CCC2(CC1)OC(CCO)Cc1ccccc12 (racemic) yielded a Ki [1] of 26 nM, a Ratio Ki [3] of 9 and a Ki [4] of 234 nM.

Molecule CCCCN1CCC2(CC1)OC(CCO)Cc1ccccc12 (racemic) has a Ki [1] of 60 nM and an inhibition [2] of 13%.

COC(=O)C[C@@H]1Cc2ccccc2[C@H](CN2CCCCC2)O1 (racemic) showed a Ki [1] of 510 nM and an inhibition [2] of 7%.

Work on OCCC1Cc2ccccc2C2(CCN(CCCc3ccccc3)CC2)O1 (racemic) yielded a Ki [1] of 20 nM, a Ratio Ki [3] of 30 and a Ki [4] of 617 nM.

For COC(=O)C[C@@H]1Cc2ccccc2[C@H](CCN2CCC(c3ccccc3)CC2)O1 (racemic), the Ki [1] was 38 nM, the Ratio Ki [3] was 2.8 and the Ki [4] was 107 nM.

CCN1CCC2(CC1)OC(CCO)Cc1ccccc12 (racemic) gave an inhibition [2] of 0% and an inhibition [5] of 0%.

In the case of OCC[C@@H]1Cc2ccccc2[C@H](CCN2CCCCC2)O1 (racemic), the inhibition [2] is reported as 14% and the inhibition [5] is reported as 4%.

For Cc1ccccc1NC(=N)Nc1ccccc1C [DITOLYLGUANIDINE], the Ki [4] was 20.2 nM.
